Source: PubChem
A selection: hits, their analogues and other compounds. The true share with any hit is near 1.8%.
TNF necrop inh: inhibitors of TNF-alpha induced necroptosis in Jurkat FADD-/- cells. 220,000 tested, 0.068% active. AID 463075. activation (protection from cell death), % at 10 µM. Jurkat FADD-/- TNF necroptosis rescue, ATP luminescence, 24 h; 0 = TNF only, 100 = no-TNF cells;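 active = activation, meaning protection from cell death, of at least 50% relative to plate controls; inactive = activation below 50%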;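 also: necroptosis triggered by 40 ng/mL TNF-alpha added together with compound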
Autophagy mod: alters autophagy in cells. 190,000 tested, 0.98% active. MEF GFP-LC3 puncta imaging; test concentration mostly 10 µM. calls only at 10 µM (by protocol);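 active = percentage of spot-positive cells more than 3 SD above its plate mean, without a fluorescence outlier flag or 80% toxicity; inconclusive = no clear call, values can overlap the other calls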
Dynein cargo inh: blocks dynein driven cargo transport along microtubules. 220,000 tested, 0.47% active. 3617.4 mouse cells, GR-EGFP nuclear translocation imaging; test concentration mostly 20 µM; stimulated with dexamethasone, 1 µM; stronger effect = lower value. z-score, hits read low;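 active = plate z-score of nuclear minus cytoplasmic receptor signal below a set negative limit, without overly bright fluorescence or cell loss, cut at about -3.5 in these data, passing the limit was not always enough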;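 also: z-score of nuclear minus cytoplasmic ring GR-EGFP intensity difference per well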
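medium = tetracycline-free induction medium containing charcoal-stripped FBS | probe or stimulus = dexamethasone, 1.0 µM final | timing = 48 h induction, then 1 h compound, then 30 min agonist, 37 °C | detection = automated 10x imaging of fixed Hoechst-stained cells | read-out basis = nuclear versus cytoplasmic GR-EGFP signal, averaged per well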
L929 necroptosis: blocks zVAD induced death of L929 cells; L929 zVAD necroptosis rescue, ATP luminescence, 24 h; with zVAD 60 µM; viability rescue, % at 10 µM; 220,000 tested, 0.38% active; AID 1377;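 active = activation, scaled between plate controls, above about 75%, limit read from the data; inactive = activation under that limit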
Mdm2 ligase inh: inhibitors of human Mdm2 E3 ubiquitin ligase. signal enhancement, % at 5 µM. 210,000 tested, 0.11% active. AID 1230. cell-based MDM2 ubiquitination luciferase reporter, 2 h; 0 = plate control, 100 = twice control, blank-subtracted;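 active = signal enhancement of 30% or more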;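 also: luminescence tracks abundance of the self-degrading MDM2-luciferase fusion protein; higher signal means inhibition of MDM2 E3 ligase activity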
Target sequence (Q00987 whole entry, looked up, the tested form may be a part): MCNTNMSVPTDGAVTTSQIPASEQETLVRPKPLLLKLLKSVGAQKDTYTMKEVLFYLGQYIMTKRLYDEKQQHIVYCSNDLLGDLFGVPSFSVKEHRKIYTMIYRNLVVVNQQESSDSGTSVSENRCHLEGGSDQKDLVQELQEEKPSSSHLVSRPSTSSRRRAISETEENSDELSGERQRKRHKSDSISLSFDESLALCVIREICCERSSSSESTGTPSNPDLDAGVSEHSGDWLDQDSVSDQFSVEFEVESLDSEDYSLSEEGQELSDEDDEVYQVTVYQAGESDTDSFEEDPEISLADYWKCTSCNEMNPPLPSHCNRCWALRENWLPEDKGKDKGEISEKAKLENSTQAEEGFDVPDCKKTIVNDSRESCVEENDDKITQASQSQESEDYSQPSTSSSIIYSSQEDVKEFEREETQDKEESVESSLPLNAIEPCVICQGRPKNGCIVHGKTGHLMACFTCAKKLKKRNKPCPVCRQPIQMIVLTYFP
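Test system: stable mammalian line carrying autodegrading MDM2–luciferase fusion reporter; quantity: 2000 cells in each well; times: 4 h cell settling then 2 h compound exposure, 37 °C; detection: luminescence with SteadyLite reagent, 15 min at room temperature; evaluation: percent signal gain over controls, blank-subtracted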
Dynein confirm: dynein cargo transport inhibition, confirmation; AID 463116; 1,000 tested, 69% active; shares compounds with Dynein cargo inh; 3617.4 GR-EGFP nuclear translocation imaging, dexamethasone-induced; calls only at 20 µM;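 active = inhibition of receptor movement into the nucleus at or above a set limit in both runs, with normal cell brightness and cell count; inconclusive = limit reached in only one run, brightness and count normal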;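 also: dexamethasone at 1 µM final in well for 30 min; nuclear minus cytoplasmic GR-EGFP mean intensity difference in channel 2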
Each line names hits and unclear results; the compound was inactive in the other large screens (follow-up assays come after a bar, where shown).

COc1ccc(OC)c(S(=O)(=O)Nc2ccc(O)c3ccccc23)c1	Dynein cargo inh -4.2 (no result: Mdm2 ligase inh) | Dynein confirm inactive
O=C(CCCN1C(=O)c2ccccc2C1=O)Nc1nncs1	none
O=c1c(Cl)c(Cl)cnn1Cc1ccccc1Cl	Dynein cargo inh -3.9 | Dynein confirm active
CC(C)(C)NC(=O)c1nn(Cc2ccccc2)c(=O)c2ccccc12	none
CCN(CC)C(=O)COc1ccc(-c2nnc(Nc3ccc(OC)c(C(=O)NC)c3)c3ccccc23)cc1	none (no result: Autophagy mod)
COc1ccc(N=C2S/C(=C\c3ccc(N4CCOCC4)o3)C(=O)N2CCc2c[nH]c3ccccc23)cc1	Autophagy mod active | Dynein confirm active
COC(=O)c1cc(C(=O)OC)n(Cc2ccc(F)cc2)c1C	none
O=[N+]([O-])c1ccc(N/N=C/c2ccc[nH]2)cc1	Autophagy mod active | Dynein confirm active
CCNc1ccc(S(=O)(=O)N(C)C)cc1NCC(=O)Nc1ccc(F)c(Cl)c1	none
CCOC(=O)c1c(-c2ccc(C)o2)csc1NC(=S)NC(=O)N(C)C	Dynein cargo inh -3.83 | Dynein confirm inactive
COCCn1nnnc1SCC(=O)c1ccc(F)cc1	none
CC1(C)Cc2c(sc3c4nnnn4c4nnnn4c23)CO1	Dynein cargo inh -4.7 | Dynein confirm inactive
O=C(O)CC1CCC(=C(Cl)Cl)C1 (stereo unspecified)	Dynein cargo inh -4.8 | Dynein confirm inactive
COc1cc(/C=C2\SC(=S)N(Nc3ncc(C(F)(F)F)cc3Cl)C2=O)ccc1O	none
O=c1[nH]c2ccccc2nc1-c1ccccc1	none (no result: Autophagy mod)
NNC(=O)Cn1c(-c2nonc2N)nc2ccccc21	none
Cc1c(N=C2C=CC(=O)c3ccccc32)c(=O)n(-c2ccccc2)n1C	Dynein cargo inh -4.7 | Dynein confirm active
Cc1cccc(C)c1NC(=S)N(CCCN1CCCCC1)Cc1ccco1	none
Cc1nc(NCC2CCCO2)c2nnn(Cc3c(F)cccc3Cl)c2n1 (stereo unspecified)	none
OC(CNCCc1ccc(C(F)(F)F)cc1)COc1ccc2ccccc2c1 (stereo unspecified)	Dynein cargo inh -4.8 | Dynein confirm inactive
Cc1ccc(Cn2cc(/C=N/Nc3ccc([N+](=O)[O-])cn3)c3ccccc32)cc1	Autophagy mod active | Dynein confirm active
CC(C)c1ccc(OCC(=O)N(Cc2ccccc2)c2ccccn2)cc1	none
C=CCN=C1CC(C)(C)C(C(=O)OC)C(O)=C1C(=O)CCC (stereo unspecified)	none (no result: Mdm2 ligase inh)
CN1CCN(C2=C(Cl)C(=O)C(c3cnc(N4CCCCC4)s3)=C(Cl)C2=O)CC1	Dynein cargo inh -4.7 (no result: Mdm2 ligase inh) | Dynein confirm active
N#Cc1cccc(N=c2ssnc2Cl)c1	none | Dynein confirm active
Cc1nc2ccccc2nc1N/N=C/c1ccc(O)cc1	none (no result: Autophagy mod)
CC(NS(=O)(=O)/C=C/c1ccccc1)c1ccccc1 (stereo unspecified)	none
O=c1oc(-c2ccco2)nc2ccccc12	Dynein cargo inh -3.6 | Dynein confirm inactive
CCN1C(=O)CC(N2CCN(C(c3ccccc3)c3ccccc3)CC2)C1=O (stereo unspecified)	none
CCN(CC)C(=O)c1ccc2c(c1)nnn2C	none
COc1ccc(N=C2O/C(=C/c3sc(=S)n(CC4CCCO4)c3O)N=C2C#N)cc1 (stereo unspecified)	none (no result: Autophagy mod)
Cc1cc(C)cc(Cn2ncc(Cl)c(Cl)c2=O)c1	Dynein cargo inh -6.1 | Dynein confirm active
COc1ccc(C(c2c(C)[nH]n(C(N)=S)c2=O)C(C#N)C#N)cc1 (stereo unspecified)	Dynein cargo inh -4.1 | Dynein confirm active
O=C(NCc1ccc2c(c1)OCO2)C1CCC(=O)N1C1CCCC1 (stereo unspecified)	none
N#C/C(=C\c1cccc([N+](=O)[O-])c1)C(=O)NCc1ccc(Cl)cc1	Dynein cargo inh -6.8 | Dynein confirm active
O=c1c(Cl)c(Cl)cnn1Cc1nnc(-c2ccc(Cl)cc2)o1	Dynein cargo inh -4.8 | Dynein confirm active
COc1ccc(NC(=O)C(Cl)=C(Cl)Cl)cn1	Dynein cargo inh -4.49 | Dynein confirm active
COc1cc(S(=O)(=O)N(Cc2cccnc2)Cc2cccc(OC)c2OC)ccc1-n1cnnn1	none (no result: Autophagy mod)
CCN(Cc1ccc(OC)c(F)c1)C(=O)CCl	Dynein cargo inh -4.3 | Dynein confirm inconclusive
CCCCCCc1cc2cc(-c3nnc(-c4ccccc4O)o3)c(=O)oc2cc1O	Autophagy mod active | Dynein confirm active
CCCN(CCC)C(=O)/C=C/c1cccc([N+](=O)[O-])c1	none (no result: Autophagy mod, Mdm2 ligase inh)
N#C/C(=C/c1ccc(N2CCCCCC2)o1)c1ccc(Cl)cc1	Autophagy mod inconclusive (no result: Mdm2 ligase inh) | Dynein confirm inactive
CCCCn1c2nc3ccccc3nc2c2c(=O)n(-c3ccccc3)cnc21	none (no result: L929 necroptosis)
NC(=O)c1ccc(NC(=O)COC(=O)/C=C/c2ccc3c(c2)OCO3)cc1	none (no result: Autophagy mod)
Cc1cc(NC(=O)CCC(=O)N(Cc2ccccc2)C2(C(=O)NC3CCCCC3)CCCC2)no1	none
CCN(CC)CC(=O)Nc1ccc(-c2nc3cc(NC(=O)CN(CC)CC)ccc3o2)cc1	none
O=C(CNS(=O)(=O)c1c(Cl)cccc1Cl)OCc1csc(-c2ccccc2)n1	none
COc1ccc2cc(C(=O)NCc3ccco3)c(=Nc3ccc(C(=O)O)cc3)oc2c1	none
O=[N+]([O-])c1ccc(N/N=C/c2c[nH]c3ccccc23)cc1	Autophagy mod active | Dynein confirm active
Cc1ccc(C(C[N+](=O)[O-])n2nc(C)cc2C)cc1 (stereo unspecified)	Dynein cargo inh -5.3 | Dynein confirm inactive
CC(C)(C)c1ccc(C(=O)CC(Sc2ccc(Cl)cc2)C(=O)O)cc1 (stereo unspecified)	Dynein cargo inh -4.6 | Dynein confirm active
COc1ccc(/C=C2\CCC/C(=C\C=N\N(C)C)C2=O)cc1	none
CCNc1nc2c(c(=O)[nH]c(=O)n2C)n1CC(C)C	none
CCNc1ccc(Br)cc(C(=O)/C=C/c2ccc(Cl)cc2Cl)c1=O	none | Dynein confirm active
CCOc1ccc(C(=O)n2cnnc2N)cc1	none (no result: Autophagy mod, Mdm2 ligase inh)
COc1cc2c(cc1OC)C(SC)=NC1(CCCC1)C2	Dynein cargo inh -3.6 | Dynein confirm active
Cc1[nH]c2ccccc2c1/C=N/Nc1ccc([N+](=O)[O-])cc1S(=O)(=O)Nc1ccc(Cl)cc1	Autophagy mod active | Dynein confirm inactive
CCOC(=O)C(=Cc1cc(=O)c(OC)co1)C(=O)OCC	Dynein cargo inh -4 | Dynein confirm active
COC(=O)c1cc(=O)n(Cc2cccs2)c(=Nc2ccccc2)s1	Dynein cargo inh -4.43 (no result: Autophagy mod) | Dynein confirm active
